# Laboratory results as given in ChEMBL document CHEMBL4376872, “Scaffold Hopping of Natural Product Evodiamine: Discovery of a Novel Antitumor Scaffold with Excellent Potency against Colon Cancer” (J Med Chem, 2020).
# The source made the active and inactive calls. No cut-off for these calls is given here.
# Tests used:
# HCT-116 [1] = test: Cell cycle arrest in human HCT116 cells assessed as accumulation in S phase at 4 nM incubated for 24 hrs by propidium iodide staining based flow cytometry (reference value: 42.31 %); type: functional
# [2] = molecular target: Histone-lysine N-methyltransferase EZH2 (Homo sapiens) (UniProt Q15910); test: Inhibition of EZH2 (unknown origin) using plate-coated histone as substrate at 5 uM incubated for 90 mins in presence of 5 uM SAM by AlphaScreen assay relative to control
# [3] = molecular target: cAMP-dependent protein kinase catalytic subunit alpha (Homo sapiens) (UniProt P17612); test: Inhibition of PKAC-alpha (unknown origin) using CREBtide as substrate at 5 uM incubated for 40 mins in presence of 10 uM ATP by kiase-Glo luminescence assay relative to control
# [4] = molecular target: NAD-dependent protein deacetylase sirtuin-1 (Homo sapiens) (UniProt Q96EB6); test: Inhibition of N-terminal His tagged recombinant human SIRT1 (193 to end residues) expressed in baculovirus infected Sf9 cells using HDAC substrate 1 as substrate at 5 uM incubated for 30 mins by fluorescence based analysis relative to control
# Tubulin (Sus scrofa) = Tubulin (Sus scrofa) (UniProt P02554+P02550); test: (§1) Inhibition of porcine brain tubulin polymerization measured at 1 min interval over 20 mins by absorbance based assay
# Tubulin = Tubulin (Sus scrofa, UniProt P02554+P02550); test: as §1
# [5] = molecular target: Poly [ADP-ribose] polymerase 2 (Homo sapiens) (UniProt Q9UGN5); test: Inhibition of PARP2 (unknown origin) using biotin-NAD+, NAD+ and sIDNA as substrate at 5 uM incubated for 1 hr by ELISA relative to control
# [6] = molecular target: CDK4/Cyclin D3 (Homo sapiens) (UniProt P11802+P30281); test: Inhibition of CDK4/Cyclin D3 (unknown origin) using Rb as substrate at 5 uM incubated for 40 mins in presence of 10 uM ATP by kinase-Glo luminescence assay relative to control; type: protein-complex assay
# [7] = molecular target: T1, DNA topoisomerase 1 (Escherichia coli (strain K12)) (UniProt P06612); test: Poison activity at Escherichia coli Top1 assessed as increase in […] band intensity at 12.5 to 100 uM using supercoiled pUC19 plasmid DNA as substrate incubated for 30 mins by agarose gel electrophoresis analysis
# T1 sequence (whole entry): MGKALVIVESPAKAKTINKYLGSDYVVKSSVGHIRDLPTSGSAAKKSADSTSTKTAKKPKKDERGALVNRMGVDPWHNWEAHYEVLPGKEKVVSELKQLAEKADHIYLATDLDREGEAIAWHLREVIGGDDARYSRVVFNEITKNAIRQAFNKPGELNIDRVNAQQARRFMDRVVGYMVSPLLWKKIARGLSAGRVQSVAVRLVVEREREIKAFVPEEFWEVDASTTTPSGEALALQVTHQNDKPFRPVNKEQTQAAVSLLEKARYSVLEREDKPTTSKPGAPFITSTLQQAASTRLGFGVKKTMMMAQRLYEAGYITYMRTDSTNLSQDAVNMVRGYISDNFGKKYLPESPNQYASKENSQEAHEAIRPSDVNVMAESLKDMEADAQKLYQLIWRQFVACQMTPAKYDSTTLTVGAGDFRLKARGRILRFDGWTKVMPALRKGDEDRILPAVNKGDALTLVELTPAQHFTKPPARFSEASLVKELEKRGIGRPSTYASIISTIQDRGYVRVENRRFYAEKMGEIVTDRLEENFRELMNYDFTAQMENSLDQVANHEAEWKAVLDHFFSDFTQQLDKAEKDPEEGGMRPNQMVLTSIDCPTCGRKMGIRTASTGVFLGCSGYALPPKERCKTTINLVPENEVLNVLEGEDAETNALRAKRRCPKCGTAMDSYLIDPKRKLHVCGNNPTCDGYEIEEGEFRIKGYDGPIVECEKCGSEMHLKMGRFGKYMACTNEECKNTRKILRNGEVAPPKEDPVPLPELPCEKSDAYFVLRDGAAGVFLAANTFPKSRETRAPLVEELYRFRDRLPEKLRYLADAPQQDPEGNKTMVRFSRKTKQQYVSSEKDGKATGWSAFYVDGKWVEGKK
# Summary of the method: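 Supercoiled pUC19 plasmid DNA was incubated with Top1 plus compound at 100, 50, 25 and 12.5 μM. Controls were DNA alone, DNA + Top1, and DNA + Top1 + CPT (100 μM). Products were resolved as gel lanes.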
# [8] = molecular target: N-lysine methyltransferase KMT5A (Homo sapiens) (UniProt Q9NQR1); test: Inhibition of SET8 (unknown origin) using plate-coated histone as substrate at 5 uM incubated for 90 mins in presence of 10 uM SAM by AlphaScreen assay relative to control
# PC-3 = test: Antiproliferative activity against human PC3 cells assessed as reduction in cell viability incubated for 72 hrs by CCK8 assay; type: functional, cell-based; settings: PC-3, 72 h
# [9] = molecular target: Tyrosine-protein kinase ABL1 (Homo sapiens) (UniProt P00519); test: Inhibition of Abl (unknown origin) using Abltide as substrate at 5 uM incubated for 40 mins in presence of 10 uM ATP by kiase-Glo luminescence assay relative to control
# Tubulin (Homo sapiens) = Tubulin (Homo sapiens) (UniProt P68371+Q9H4B7+P0DPH7+P68366+Q13509+Q71U36+P04350+Q3ZCM7+P07437+P68363+Q9BQE3+Q6PEY2+Q13885+Q9BVA1+Q9BUF5); test: Inhibition of tubulin polymerization in human HCT116 cells assessed as disruption of microtubule by measuring clustered microtubule arrangement in cytosol around the nucleus at 0.4 to 10 uM incubated for 12 hrs by immunofluorescence based analysis; type: cell-based
# Summary of the method: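 HCT116 cells were exposed to several concentrations for 12 h, with paclitaxel as the control. Nuclei were stained with DAPI and microtubules with mouse anti-α-tubulin. Microtubule organization was imaged by laser confocal microscopy.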
# [10] = molecular target: Lysine-specific demethylase 4A (Homo sapiens) (UniProt O75164); test: Inhibition of JMJD2A (unknown origin) using biotinylated histone H3 peptide as substrate at 5 uM incubated for 60 mins by AlphaScreen assay relative to control
# [11] = molecular target: 72 kDa type IV collagenase (Homo sapiens) (UniProt P08253); test: Inhibition of MMP2 (unknown origin) using Mca-PLGLDpaAR as substrate at 5 uM preincubated with enzyme for 2 hrs followed by incubation with substrate for 15 mins by fluorescence based analysis relative to control
# HCT-116 [12] = test: Induction of apoptosis in human HCT116 cells at 0.20 uM incubated for 24 hrs by annexin V-FITC and propidium iodide staining based flow cytometry (reference value: 0.86 %); type: functional
# MDA-MB-435 = test: Antiproliferative activity against human MDA-MB-435 cells assessed as reduction in cell viability incubated for 72 hrs by CCK8 assay; type: functional, cell-based; settings: MDA-MB-435, 72 h
# BEL-7404 tumor cell line = test: Antiproliferative activity against human Bel7404 cells assessed as reduction in cell viability incubated for 72 hrs by CCK8 assay; type: functional, cell-based; settings: BEL-7404, 72 h
# HCT-116 [13] = test: Cell cycle arrest in human HCT116 cells assessed as accumulation in G1 phase at 4 nM incubated for 24 hrs by propidium iodide staining based flow cytometry (reference value: 45.18 %); type: functional
# Chain of Tubulin (Sus scrofa) (P02550 whole entry, looked up): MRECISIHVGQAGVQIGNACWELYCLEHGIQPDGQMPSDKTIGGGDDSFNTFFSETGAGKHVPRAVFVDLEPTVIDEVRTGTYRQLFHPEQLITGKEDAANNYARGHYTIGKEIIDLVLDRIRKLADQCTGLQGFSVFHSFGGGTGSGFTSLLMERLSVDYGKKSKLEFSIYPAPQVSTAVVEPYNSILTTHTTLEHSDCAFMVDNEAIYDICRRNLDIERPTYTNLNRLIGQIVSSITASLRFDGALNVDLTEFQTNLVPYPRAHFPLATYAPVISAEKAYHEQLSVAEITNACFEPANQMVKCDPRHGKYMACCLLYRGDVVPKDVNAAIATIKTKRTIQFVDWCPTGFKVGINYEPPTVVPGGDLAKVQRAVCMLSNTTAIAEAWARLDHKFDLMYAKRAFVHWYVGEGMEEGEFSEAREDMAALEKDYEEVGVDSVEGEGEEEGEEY
# Chain of Tubulin (Sus scrofa) (P02554 whole entry, looked up): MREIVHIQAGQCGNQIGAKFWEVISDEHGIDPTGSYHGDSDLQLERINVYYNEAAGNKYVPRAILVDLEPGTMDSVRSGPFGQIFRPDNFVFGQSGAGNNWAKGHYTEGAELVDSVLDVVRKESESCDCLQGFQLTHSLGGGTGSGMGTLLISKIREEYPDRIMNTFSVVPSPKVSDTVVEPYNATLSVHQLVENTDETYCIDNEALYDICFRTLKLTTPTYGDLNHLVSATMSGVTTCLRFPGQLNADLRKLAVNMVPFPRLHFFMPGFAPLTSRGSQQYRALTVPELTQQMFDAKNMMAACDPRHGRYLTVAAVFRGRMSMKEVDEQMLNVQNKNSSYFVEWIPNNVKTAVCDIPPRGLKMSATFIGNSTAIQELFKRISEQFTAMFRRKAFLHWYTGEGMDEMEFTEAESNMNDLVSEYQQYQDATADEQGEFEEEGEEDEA
# Chain of NAD-dependent protein deacetylase sirtuin-1 (Homo sapiens) (Q96EB6 whole entry): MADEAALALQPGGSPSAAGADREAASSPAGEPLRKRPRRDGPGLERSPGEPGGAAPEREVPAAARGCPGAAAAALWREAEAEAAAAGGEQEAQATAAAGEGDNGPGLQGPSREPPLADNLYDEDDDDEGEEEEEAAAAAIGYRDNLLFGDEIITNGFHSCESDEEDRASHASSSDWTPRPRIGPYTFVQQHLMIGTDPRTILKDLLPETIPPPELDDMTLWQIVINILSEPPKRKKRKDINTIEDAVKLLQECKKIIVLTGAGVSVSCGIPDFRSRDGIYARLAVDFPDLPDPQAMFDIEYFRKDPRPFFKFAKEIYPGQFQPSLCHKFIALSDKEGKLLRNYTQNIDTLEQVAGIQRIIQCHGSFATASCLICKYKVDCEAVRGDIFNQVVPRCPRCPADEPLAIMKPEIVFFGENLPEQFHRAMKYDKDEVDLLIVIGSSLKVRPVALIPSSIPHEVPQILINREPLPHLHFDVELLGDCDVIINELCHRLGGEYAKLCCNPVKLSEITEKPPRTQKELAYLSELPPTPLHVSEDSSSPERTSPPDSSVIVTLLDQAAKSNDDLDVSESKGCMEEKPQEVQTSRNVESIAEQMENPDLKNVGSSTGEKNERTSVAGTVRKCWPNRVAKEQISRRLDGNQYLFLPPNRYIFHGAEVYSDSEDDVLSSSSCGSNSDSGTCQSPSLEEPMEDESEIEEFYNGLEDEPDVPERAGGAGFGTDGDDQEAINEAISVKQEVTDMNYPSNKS
# Chain of 72 kDa type IV collagenase (Homo sapiens) (P08253 110-660 limits assumed): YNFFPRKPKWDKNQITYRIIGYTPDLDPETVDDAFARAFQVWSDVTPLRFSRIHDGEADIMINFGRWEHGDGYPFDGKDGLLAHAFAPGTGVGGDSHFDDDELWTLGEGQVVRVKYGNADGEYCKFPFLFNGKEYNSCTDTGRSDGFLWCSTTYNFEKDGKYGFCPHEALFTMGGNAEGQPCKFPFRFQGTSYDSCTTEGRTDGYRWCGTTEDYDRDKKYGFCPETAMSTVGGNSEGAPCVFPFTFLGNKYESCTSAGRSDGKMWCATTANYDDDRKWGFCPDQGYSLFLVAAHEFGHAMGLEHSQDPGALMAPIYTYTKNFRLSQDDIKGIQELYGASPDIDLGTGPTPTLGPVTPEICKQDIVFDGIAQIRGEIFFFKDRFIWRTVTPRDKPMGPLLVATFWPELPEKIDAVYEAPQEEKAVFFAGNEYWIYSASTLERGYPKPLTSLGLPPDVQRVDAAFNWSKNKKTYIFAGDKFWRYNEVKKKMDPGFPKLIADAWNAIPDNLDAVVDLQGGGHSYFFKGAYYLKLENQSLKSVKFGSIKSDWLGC
# Chain of Histone-lysine N-methyltransferase EZH2 (Homo sapiens) (Q15910 whole entry, looked up): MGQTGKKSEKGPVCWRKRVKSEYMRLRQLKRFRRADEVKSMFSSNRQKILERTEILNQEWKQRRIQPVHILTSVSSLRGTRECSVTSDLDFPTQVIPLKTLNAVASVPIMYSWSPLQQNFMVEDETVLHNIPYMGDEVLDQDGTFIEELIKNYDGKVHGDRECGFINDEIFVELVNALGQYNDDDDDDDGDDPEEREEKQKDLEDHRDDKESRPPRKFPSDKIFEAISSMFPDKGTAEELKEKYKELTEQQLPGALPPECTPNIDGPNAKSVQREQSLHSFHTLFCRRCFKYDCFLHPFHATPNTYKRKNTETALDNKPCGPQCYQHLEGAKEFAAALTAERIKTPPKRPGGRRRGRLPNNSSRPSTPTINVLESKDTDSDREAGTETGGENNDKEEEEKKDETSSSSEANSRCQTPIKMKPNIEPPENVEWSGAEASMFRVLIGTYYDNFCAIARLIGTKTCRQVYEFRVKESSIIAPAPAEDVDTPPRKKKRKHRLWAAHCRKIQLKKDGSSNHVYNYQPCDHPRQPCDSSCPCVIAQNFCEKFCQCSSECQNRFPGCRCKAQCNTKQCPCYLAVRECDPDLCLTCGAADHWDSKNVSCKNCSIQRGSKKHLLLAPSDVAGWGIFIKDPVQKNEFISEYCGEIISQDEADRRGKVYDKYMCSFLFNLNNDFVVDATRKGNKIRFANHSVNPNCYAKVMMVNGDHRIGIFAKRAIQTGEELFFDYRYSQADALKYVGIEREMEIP
# Chain of Tyrosine-protein kinase ABL1 (Homo sapiens) (P00519 whole entry): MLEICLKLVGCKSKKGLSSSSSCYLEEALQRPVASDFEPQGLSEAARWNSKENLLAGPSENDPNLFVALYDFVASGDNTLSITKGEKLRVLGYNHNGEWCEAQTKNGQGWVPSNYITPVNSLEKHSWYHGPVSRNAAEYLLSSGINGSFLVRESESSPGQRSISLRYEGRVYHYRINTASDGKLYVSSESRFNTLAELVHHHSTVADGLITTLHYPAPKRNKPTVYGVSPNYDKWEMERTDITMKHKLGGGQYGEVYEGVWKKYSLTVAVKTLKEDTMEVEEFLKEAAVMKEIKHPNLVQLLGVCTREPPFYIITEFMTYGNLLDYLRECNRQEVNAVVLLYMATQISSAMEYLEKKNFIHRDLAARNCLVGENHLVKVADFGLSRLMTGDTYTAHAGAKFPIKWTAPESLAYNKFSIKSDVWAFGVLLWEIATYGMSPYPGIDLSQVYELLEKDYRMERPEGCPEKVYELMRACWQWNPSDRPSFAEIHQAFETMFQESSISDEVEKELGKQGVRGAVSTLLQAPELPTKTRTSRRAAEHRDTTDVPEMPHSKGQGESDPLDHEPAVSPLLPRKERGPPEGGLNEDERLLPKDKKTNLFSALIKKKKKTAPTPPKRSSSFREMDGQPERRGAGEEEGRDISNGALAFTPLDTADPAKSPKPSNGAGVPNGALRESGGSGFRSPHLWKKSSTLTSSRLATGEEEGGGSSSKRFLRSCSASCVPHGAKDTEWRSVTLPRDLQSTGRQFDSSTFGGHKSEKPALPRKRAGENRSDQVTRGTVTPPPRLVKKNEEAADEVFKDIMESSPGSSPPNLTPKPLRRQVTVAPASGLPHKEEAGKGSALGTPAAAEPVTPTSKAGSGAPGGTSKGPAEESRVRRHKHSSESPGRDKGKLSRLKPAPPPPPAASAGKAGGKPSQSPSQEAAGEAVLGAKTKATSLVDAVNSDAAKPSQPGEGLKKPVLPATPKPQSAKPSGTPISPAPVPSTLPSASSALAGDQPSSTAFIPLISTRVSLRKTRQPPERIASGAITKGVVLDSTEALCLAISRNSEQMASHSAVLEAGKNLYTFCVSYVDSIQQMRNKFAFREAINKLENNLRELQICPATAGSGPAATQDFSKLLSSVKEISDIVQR
# Chain of N-lysine methyltransferase KMT5A (Homo sapiens) (Q9NQR1 whole entry): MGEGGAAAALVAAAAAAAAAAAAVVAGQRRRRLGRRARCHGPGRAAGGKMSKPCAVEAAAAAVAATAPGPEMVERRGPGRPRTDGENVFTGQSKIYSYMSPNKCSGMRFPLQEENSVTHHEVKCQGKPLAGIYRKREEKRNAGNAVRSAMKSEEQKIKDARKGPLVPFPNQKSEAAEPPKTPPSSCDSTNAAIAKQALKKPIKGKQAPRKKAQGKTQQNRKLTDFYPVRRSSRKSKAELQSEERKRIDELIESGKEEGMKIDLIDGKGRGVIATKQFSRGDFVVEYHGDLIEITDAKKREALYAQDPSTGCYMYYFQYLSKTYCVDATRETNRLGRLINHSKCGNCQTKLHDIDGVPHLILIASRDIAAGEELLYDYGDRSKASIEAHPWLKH
# Chain of Poly [ADP-ribose] polymerase 2 (Homo sapiens) (Q9UGN5 whole entry): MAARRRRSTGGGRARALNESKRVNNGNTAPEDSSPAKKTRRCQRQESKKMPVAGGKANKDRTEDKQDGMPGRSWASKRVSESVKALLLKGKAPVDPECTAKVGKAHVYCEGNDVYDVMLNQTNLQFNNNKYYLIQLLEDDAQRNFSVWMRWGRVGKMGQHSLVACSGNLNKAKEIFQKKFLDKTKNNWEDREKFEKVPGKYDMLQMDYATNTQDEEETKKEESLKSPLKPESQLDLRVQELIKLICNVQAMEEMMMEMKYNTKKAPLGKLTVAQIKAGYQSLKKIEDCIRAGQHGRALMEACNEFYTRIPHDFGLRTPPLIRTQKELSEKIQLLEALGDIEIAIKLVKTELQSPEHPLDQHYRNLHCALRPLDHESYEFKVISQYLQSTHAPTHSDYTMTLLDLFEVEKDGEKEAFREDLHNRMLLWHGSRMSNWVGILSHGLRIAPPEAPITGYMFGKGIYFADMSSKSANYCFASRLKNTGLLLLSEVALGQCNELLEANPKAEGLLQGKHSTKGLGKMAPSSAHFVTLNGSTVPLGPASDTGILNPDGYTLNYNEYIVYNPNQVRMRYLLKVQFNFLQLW
smiles,measurement,setting,value
COc1ccc2c(c1)cc1n2CCN2C(=O)c3cc(F)ccc3N(C)C12 (centres undefined),Activity,HCT-116 [1],39.26%
same,inhibition,[2],< 20%
same,inhibition,[3],< 20%
same,inhibition,[4],< 20%
same,inhibition,Tubulin (Sus scrofa),Dose-dependent effect
same,IC50,Tubulin,26.3 µM
same,inhibition,[5],< 20%
same,inhibition,[6],< 20%
same,Activity,[7],Active
same,inhibition,[8],< 20%
same,IC50,PC-3,300 nM
same,inhibition,[9],< 20%
same,inhibition,Tubulin (Homo sapiens),Active
same,inhibition,[10],< 20%
same,inhibition,[11],< 20%
same,Activity,HCT-116 [12],45.97%
same,IC50,MDA-MB-435,1000 nM
same,IC50,BEL-7404 tumor cell line,100 nM
same,Activity,HCT-116 [13],43.01%
